{
  "source": "ChEMBL document CHEMBL2407047",
  "about": "“Molecular design, synthesis and biological evaluation of 1,4-dihydro-4-oxoquinoline ribonucleosides as TcGAPDH inhibitors with trypanocidal activity” (Bioorg Med Chem Lett, 2013)",
  "proteins": {"B1": {"name": "Glyceraldehyde-3-phosphate dehydrogenase, glycosomal (Trypanosoma cruzi), P22513 (protein)", "chain": "MPIKVGINGFGRIGRMVFQALCEDGLLGTEIDVVAVVDMNTDAEYFAYQMRYDTVHGKFKYEVTTTKSSPSVAKDDTLVVNGHRILCVKAQRNPADLPWGKLGVEYVIESTGLFTAKAAAEGHLRGGARKVVISAPASGGAKTLVMGVNHHEYNPSEHHVVSNASCTTNCLAPIVHVLVKEGFGVQTGLMTTIHSYTATQKTVDGVSVKDWRGGRAAAVNIIPSTTGAAKAVGMVIPSTQGKLTGMSFRVPTPDVSVVDLTFTAARDTSIQEIDAALKRASKTYMKGILGYTDEELVSADFINDNRSSIYDSKATLQNNLPKERRFFKIVSWYDNEWGYSHRVVDLVRHMASKDRSARL"}},
  "key": {"[1]": {"compound": "COc1ccc2c(=O)c(C(=O)O)cn([C@@H]3O[C@H](CO)[C@@H](O)[C@H]3O)c2c1", "test": "(§1) Competitive inhibition of Trypanosoma cruzi glycosomal GAPDH assessed as increase in NAD+ Km by ITC method", "in_short": "(§2)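 Enzyme assays were run by isothermal titration calorimetry (ITC), probing the GAPDH NAD+ cosubstrate site and the active site. Affinity is reported as apparent Ki. Mode of inhibition was judged from how NAD+ and G3P KM and Vmax respond. Kinetic models were compared by second-order Akaike's information criterion.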"}, "[2]": {"compound": "COc1ccc2c(c1)c(=O)c(C(=O)O)cn2[C@@H]1O[C@H](CO)[C@@H](O)[C@H]1O", "test": "as §1", "in_short": "as §2"}, "[3]": {"compound": "Cc1ccc2c(=O)c(C(=O)O)cn([C@@H]3O[C@H](CO)[C@@H](O)[C@H]3O)c2c1", "test": "as §1", "in_short": "as §2"}, "[4]": {"compound": "Cc1ccc2c(c1)c(=O)c(C(=O)O)cn2[C@@H]1O[C@H](CO)[C@@H](O)[C@H]1O", "test": "as §1", "in_short": "as §2"}, "[5]": {"compound": "O=C(O)c1cn([C@@H]2O[C@H](CO)[C@@H](O)[C@H]2O)c2cc(Br)ccc2c1=O", "test": "as §1", "in_short": "as §2"}, "[6]": {"compound": "O=C(O)c1cn([C@@H]2O[C@H](CO)[C@@H](O)[C@H]2O)c2ccc(Br)cc2c1=O", "test": "as §1", "in_short": "as §2"}, "[7]": {"compound": "O=C(O)c1cn([C@@H]2O[C@H](CO)[C@@H](O)[C@H]2O)c2ccc(Cl)cc2c1=O", "test": "as §1", "in_short": "as §2"}},
  "data": [
    {"protein": "B1", "values": [
      {"measurement": "Km", "setting": "[1]", "result": 67.7, "unit": "µM"},
      {"measurement": "Km", "setting": "[2]", "result": 47, "unit": "µM"},
      {"measurement": "Km", "setting": "[3]", "result": 46.9, "unit": "µM"},
      {"measurement": "Km", "setting": "[4]", "result": 48.5, "unit": "µM"},
      {"measurement": "Km", "setting": "[5]", "result": 50, "unit": "µM"},
      {"measurement": "Km", "setting": "[6]", "result": 62.6, "unit": "µM"},
      {"measurement": "Km", "setting": "[7]", "result": 63.4, "unit": "µM"}
    ]}
  ]
}
